According to ChEMBL document CHEMBL5046272, “Discovery of Potent, Selective, and In Vivo Efficacious AKT Kinase Protein Degraders via Structure-Activity Relationship Studies” (J Med Chem, 2022):
Active and inactive are the calls of the source. The rule behind the calls is not given here.

How the values were obtained:
[1] = molecular target: von Hippel-Lindau disease tumor suppressor/AKT (Homo sapiens) (UniProt P31751+Q9Y243+P31749+P40337); assay: Protac activity at VHL/AKT in human BT-474 cells assessed as reduction in total AKT protein level at 1 to 10 uM measured after 24 hrs by Western blot analysis; format: cell-based; details: dose 1-10 µM
Procedure, shortened: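 BT474 cells treated 24 h at 1, 5 or 10 μM, alongside AZD5363 (1 μM) and the matching E3 ligand VHL-1 or pomalidomide (1 μM). Lysates in urea/SDS sample buffer were run on 4–12% Bis-Tris gels and blotted to PVDF. Blots probed for total AKT, P-AKT S473, P-PRAS40 T246 and P-S6 S240/244, with β-actin loading control and chemiluminescent detection.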

[2] = Protac activity at CRBN/AKT in human BT-474 cells assessed as reduction in AKT protein level at 1 to 10 uM measured after 24 hrs by Western blot analysis; details: dose 1-10 µM

SMILES | Activity [1] | Activity [2]
Cc1ncsc1-c1ccc(CNC(=O)[C@@H]2C[C@@H](O)CN2C(=O)[C@@H](NC(=O)CCOCCOCCOCCOCCC(=O)N2CCN(CC[C@H](NC(=O)C3(N)CCN(c4ncnc5[nH]ccc45)CC3)c3ccc(Cl)cc3)CC2)C(C)(C)C)cc1 | inactive | 
Cc1ncsc1-c1ccc(CNC(=O)[C@@H]2C[C@@H](O)CN2C(=O)[C@@H](NC(=O)COCCOCCOCCOCCOCC(=O)N2CCN(CC[C@H](NC(=O)C3(N)CCN(c4ncnc5[nH]ccc45)CC3)c3ccc(Cl)cc3)CC2)C(C)(C)C)cc1 | inactive | 
Cc1ncsc1-c1ccc(CNC(=O)[C@@H]2C[C@@H](O)CN2C(=O)[C@@H](NC(=O)COCC(=O)N2CCN(CC[C@H](NC(=O)C3(N)CCN(c4ncnc5[nH]ccc45)CC3)c3ccc(Cl)cc3)CC2)C(C)(C)C)cc1 | Active | 
NC1(C(=O)N[C@@H](CCN2CCN(C(=O)CCNc3cccc4c3C(=O)N(C3CCC(=O)NC3=O)C4=O)CC2)c2ccc(Cl)cc2)CCN(c2ncnc3[nH]ccc23)CC1 (stereo partly specified) |  | inactive
Cc1ncsc1-c1ccc(CNC(=O)[C@@H]2C[C@@H](O)CN2C(=O)[C@@H](NC(=O)CCOCCOCCC(=O)N2CCN(CC[C@H](NC(=O)C3(N)CCN(c4ncnc5[nH]ccc45)CC3)c3ccc(Cl)cc3)CC2)C(C)(C)C)cc1 | inactive | 
Cc1ncsc1-c1ccc(CNC(=O)[C@@H]2C[C@@H](O)CN2C(=O)[C@@H](NC(=O)CCOCCOCCOCCOCCOCCC(=O)N2CCN(CC[C@H](NC(=O)C3(N)CCN(c4ncnc5[nH]ccc45)CC3)c3ccc(Cl)cc3)CC2)C(C)(C)C)cc1 | inactive | 
Cc1ncsc1-c1ccc(CNC(=O)[C@@H]2C[C@@H](O)CN2C(=O)[C@@H](NC(=O)COCCOCCOCC(=O)N2CCN(CC[C@H](NC(=O)C3(N)CCN(c4ncnc5[nH]ccc45)CC3)c3ccc(Cl)cc3)CC2)C(C)(C)C)cc1 | inactive | 

Continued, values first:

Activity [1] | Activity [2] | SMILES
 | Active | NC1(C(=O)N[C@@H](CCN2CCN(C(=O)CCCCNc3cccc4c3C(=O)N(C3CCC(=O)NC3=O)C4=O)CC2)c2ccc(Cl)cc2)CCN(c2ncnc3[nH]ccc23)CC1 (stereo partly specified)
 | inactive | NC1(C(=O)N[C@@H](CCN2CCN(C(=O)CCCCCCNc3cccc4c3C(=O)N(C3CCC(=O)NC3=O)C4=O)CC2)c2ccc(Cl)cc2)CCN(c2ncnc3[nH]ccc23)CC1 (stereo partly specified)
inactive |  | Cc1ncsc1-c1ccc(CNC(=O)[C@@H]2C[C@@H](O)CN2C(=O)[C@@H](NC(=O)CCCC(=O)N2CCN(CC[C@H](NC(=O)C3(N)CCN(c4ncnc5[nH]ccc45)CC3)c3ccc(Cl)cc3)CC2)C(C)(C)C)cc1
inactive |  | Cc1ncsc1-c1ccc(CNC(=O)[C@@H]2C[C@@H](O)CN2C(=O)[C@@H](NC(=O)COCCOCC(=O)N2CCN(CC[C@H](NC(=O)C3(N)CCN(c4ncnc5[nH]ccc45)CC3)c3ccc(Cl)cc3)CC2)C(C)(C)C)cc1
inactive |  | Cc1ncsc1-c1ccc(CNC(=O)[C@@H]2C[C@@H](O)CN2C(=O)[C@@H](NC(=O)CCC(=O)N2CCN(CC[C@H](NC(=O)C3(N)CCN(c4ncnc5[nH]ccc45)CC3)c3ccc(Cl)cc3)CC2)C(C)(C)C)cc1
 | inactive | NC1(C(=O)N[C@@H](CCN2CCN(C(=O)CCCCCCCNc3cccc4c3C(=O)N(C3CCC(=O)NC3=O)C4=O)CC2)c2ccc(Cl)cc2)CCN(c2ncnc3[nH]ccc23)CC1 (stereo partly specified)
inactive |  | Cc1ncsc1-c1ccc(CNC(=O)[C@@H]2C[C@@H](O)CN2C(=O)[C@@H](NC(=O)CCOCCC(=O)N2CCN(CC[C@H](NC(=O)C3(N)CCN(c4ncnc5[nH]ccc45)CC3)c3ccc(Cl)cc3)CC2)C(C)(C)C)cc1
inactive |  | Cc1ncsc1-c1ccc(CNC(=O)[C@@H]2C[C@@H](O)CN2C(=O)[C@@H](NC(=O)CCOCCOCCOCCC(=O)N2CCN(CC[C@H](NC(=O)C3(N)CCN(c4ncnc5[nH]ccc45)CC3)c3ccc(Cl)cc3)CC2)C(C)(C)C)cc1
 | inactive | NC1(C(=O)N[C@@H](CCN2CCN(C(=O)CNc3cccc4c3C(=O)N(C3CCC(=O)NC3=O)C4=O)CC2)c2ccc(Cl)cc2)CCN(c2ncnc3[nH]ccc23)CC1 (stereo partly specified)
